The source made the active and inactive calls. The rule behind the calls is not given here.
Target: T1, Non-lysosomal glucosylceramidase (Mus musculus) (UniProt Q69ZF3)
T1 sequence (whole entry): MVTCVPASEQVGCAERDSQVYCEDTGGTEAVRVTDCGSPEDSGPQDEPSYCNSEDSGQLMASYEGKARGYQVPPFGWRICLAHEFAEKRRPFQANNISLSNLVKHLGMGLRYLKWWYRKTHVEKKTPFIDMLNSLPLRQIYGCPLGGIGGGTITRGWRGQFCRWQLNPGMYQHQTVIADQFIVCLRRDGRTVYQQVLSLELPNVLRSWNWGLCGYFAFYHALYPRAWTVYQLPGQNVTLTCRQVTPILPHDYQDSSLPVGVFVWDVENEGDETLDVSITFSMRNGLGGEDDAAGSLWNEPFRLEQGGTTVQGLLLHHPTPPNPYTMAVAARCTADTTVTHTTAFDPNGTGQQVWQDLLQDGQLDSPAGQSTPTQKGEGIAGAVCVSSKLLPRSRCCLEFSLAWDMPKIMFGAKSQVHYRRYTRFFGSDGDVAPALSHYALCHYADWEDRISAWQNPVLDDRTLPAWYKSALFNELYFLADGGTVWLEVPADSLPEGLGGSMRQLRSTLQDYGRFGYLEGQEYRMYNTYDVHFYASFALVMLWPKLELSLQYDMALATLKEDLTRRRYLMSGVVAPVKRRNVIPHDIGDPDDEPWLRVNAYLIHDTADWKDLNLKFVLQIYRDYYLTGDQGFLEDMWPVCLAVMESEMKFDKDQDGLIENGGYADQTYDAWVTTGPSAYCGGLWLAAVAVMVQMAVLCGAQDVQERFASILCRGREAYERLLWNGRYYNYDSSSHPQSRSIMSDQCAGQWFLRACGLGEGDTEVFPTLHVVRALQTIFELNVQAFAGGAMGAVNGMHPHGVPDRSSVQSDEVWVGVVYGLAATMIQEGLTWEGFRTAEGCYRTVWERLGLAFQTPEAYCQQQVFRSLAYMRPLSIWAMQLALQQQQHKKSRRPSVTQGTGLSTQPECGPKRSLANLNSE
Experiment: Inhibition of GBA2 activity in mouse tissue homogenate at 50 uM
How it was run: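 Mouse tissue homogenates were used to separate nonlysosomal GBA2 from lysosomal GCase β-glucosidase activity. Compounds were screened at 50 and 5 μM with 3 mM substrate. Two independent experiments, each run in duplicate.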

CCCCCCCCCN1C[C@H](O)[C@@H](O)[C@H](O)[C@H]1CO
inhibition: Active

Source: ChEMBL document CHEMBL2163314, “Potent aminocyclitol glucocerebrosidase inhibitors are subnanomolar pharmacological chaperones for treating gaucher disease” (J Med Chem, 2012)
